Source: ChEMBL document CHEMBL4266056, “Discovery and Pharmacology of a Novel Somatostatin Subtype 5 (SSTR5) Antagonist: Synergy with DPP-4 Inhibition” (ACS Med Chem Lett, 2018)
Activity calls are given as the source filed them. The rule behind the calls is not given here.

Legend:
[1] = target: Voltage-gated inwardly rectifying potassium channel KCNH2 (Homo sapiens, UniProt Q12809); assay: Inhibition of MK-499 binding to human ERG
[2] = target: Somatostatin receptor type 1 (Homo sapiens, UniProt P30872); assay: Antagonist activity at human SSTR1 expressed in CHO-K1 cell membranes; assay type: functional, cell-based
Somatostatin receptor type 1, sequence (P30872 whole entry): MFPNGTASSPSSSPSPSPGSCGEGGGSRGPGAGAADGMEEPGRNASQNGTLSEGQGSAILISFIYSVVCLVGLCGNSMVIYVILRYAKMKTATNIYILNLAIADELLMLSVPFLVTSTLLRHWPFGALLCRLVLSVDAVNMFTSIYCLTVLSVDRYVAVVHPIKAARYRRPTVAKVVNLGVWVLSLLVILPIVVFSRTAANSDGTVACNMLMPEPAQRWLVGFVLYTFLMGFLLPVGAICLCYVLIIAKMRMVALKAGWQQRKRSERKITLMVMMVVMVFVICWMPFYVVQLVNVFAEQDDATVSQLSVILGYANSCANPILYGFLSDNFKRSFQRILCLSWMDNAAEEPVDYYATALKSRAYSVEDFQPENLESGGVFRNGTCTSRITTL
Outline: (§1)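 Counter-screen by filtration membrane binding: competitive displacement of radiolabeled SST-28 from cell membranes expressing human SSTR1, SSTR2, SSTR3 or SSTR4. The IC50 is the mean of at least duplicate experiments within a maximal threefold range.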

[3] = target: Somatostatin receptor type 2 (Homo sapiens, UniProt P30874); assay: Antagonist activity at human SSTR2 expressed in CHO-K1 cell membranes; assay type: functional, cell-based; outline: as §1
Somatostatin receptor type 2, sequence (P30874 whole entry): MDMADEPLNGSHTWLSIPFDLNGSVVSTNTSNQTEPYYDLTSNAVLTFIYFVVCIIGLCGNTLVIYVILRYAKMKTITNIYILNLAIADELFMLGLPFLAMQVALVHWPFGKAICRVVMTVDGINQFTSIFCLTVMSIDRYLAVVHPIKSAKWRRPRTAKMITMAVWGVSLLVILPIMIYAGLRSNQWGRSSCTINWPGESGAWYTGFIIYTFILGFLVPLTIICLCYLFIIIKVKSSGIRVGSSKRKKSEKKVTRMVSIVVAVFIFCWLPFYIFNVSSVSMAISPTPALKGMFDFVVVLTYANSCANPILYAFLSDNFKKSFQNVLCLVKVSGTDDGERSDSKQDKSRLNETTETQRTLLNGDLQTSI

[4] = target: Potassium voltage-gated channel subfamily E member 1 (Homo sapiens, UniProt P15382); assay: Inhibition of IKs (unknown origin)
[5] = target: T1, Prostaglandin D2 receptor (Homo sapiens, UniProt Q13258); assay: Inhibition of prostanoid DP receptor (unknown origin)
T1 sequence (Q13258 whole entry): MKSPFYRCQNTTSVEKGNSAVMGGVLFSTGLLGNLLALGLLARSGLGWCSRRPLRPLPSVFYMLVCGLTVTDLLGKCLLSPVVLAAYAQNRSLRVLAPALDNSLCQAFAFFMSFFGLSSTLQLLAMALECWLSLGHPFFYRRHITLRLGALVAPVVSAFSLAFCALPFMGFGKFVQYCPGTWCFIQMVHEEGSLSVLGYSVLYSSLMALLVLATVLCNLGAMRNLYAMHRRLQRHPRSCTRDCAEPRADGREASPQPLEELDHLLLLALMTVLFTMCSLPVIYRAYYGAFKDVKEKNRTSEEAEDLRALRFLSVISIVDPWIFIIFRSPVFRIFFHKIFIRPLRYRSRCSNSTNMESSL

[6] = Clearance in rat at 1 mg/kg, iv or 2 mg/kg, po; assay type: ADME, organism-based; settings: in vivo
Outline: (§2)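 Rat pharmacokinetics after separate intravenous (1 mg/kg) and oral (2 mg/kg) dosing. Clearance is reported in mL/kg/min and half-life in hours. Oral bioavailability is given as F (%).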

[7] = Half life in dog at […], iv or 1 mg/kg, po; assay type: ADME, organism-based, Canis lupus familiaris; settings: in vivo
[8] = Oral bioavailability in rat at 2 mg/kg; assay type: ADME, organism-based; settings: in vivo; outline: as §2
Cytochrome P450 3A4 = Cytochrome P450 3A4 (Homo sapiens, UniProt P08684); assay: Inhibition of human CYP3A4; assay type: ADME
Cytochrome P450 3A4, sequence (P08684 whole entry): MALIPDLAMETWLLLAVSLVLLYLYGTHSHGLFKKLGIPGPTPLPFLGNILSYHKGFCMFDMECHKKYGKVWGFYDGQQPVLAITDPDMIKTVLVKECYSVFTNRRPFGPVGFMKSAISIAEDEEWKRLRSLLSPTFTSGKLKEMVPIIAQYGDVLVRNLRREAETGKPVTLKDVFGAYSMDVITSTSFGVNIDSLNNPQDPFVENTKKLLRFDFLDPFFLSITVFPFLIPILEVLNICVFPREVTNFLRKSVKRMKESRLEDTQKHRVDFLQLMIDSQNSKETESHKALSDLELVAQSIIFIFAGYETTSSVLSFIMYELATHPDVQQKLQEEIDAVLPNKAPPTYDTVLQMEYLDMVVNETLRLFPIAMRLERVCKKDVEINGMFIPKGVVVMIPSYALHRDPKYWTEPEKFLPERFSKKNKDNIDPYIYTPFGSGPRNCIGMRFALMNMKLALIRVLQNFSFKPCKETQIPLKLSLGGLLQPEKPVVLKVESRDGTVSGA

[9] = target: T2, Nuclear receptor subfamily 1 group I member 2 (Homo sapiens, UniProt O75469); assay: Activation of human PXR; assay type: ADME
T2 sequence (O75469 whole entry): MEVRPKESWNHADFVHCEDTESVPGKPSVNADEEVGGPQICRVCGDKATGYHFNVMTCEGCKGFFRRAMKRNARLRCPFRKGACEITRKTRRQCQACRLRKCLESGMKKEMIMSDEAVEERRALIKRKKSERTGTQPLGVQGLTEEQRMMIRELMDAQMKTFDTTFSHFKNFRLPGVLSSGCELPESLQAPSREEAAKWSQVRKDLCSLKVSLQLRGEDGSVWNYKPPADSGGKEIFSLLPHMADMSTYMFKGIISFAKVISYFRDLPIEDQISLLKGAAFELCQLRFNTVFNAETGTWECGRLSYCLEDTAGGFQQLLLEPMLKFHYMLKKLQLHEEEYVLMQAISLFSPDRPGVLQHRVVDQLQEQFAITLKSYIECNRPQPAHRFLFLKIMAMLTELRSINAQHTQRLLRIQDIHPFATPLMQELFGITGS

[10] = Aqueous solubility of the compound in neutral solution; assay type: physicochemical
Pancreatic islet = assay: Induction of glucagon secretion in human pancreatic islets in presence of glucose by ELISA; assay type: functional, cell-based
Outline: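 In the same human islet incubations, SST-14 and glucagon secretion were monitored alongside insulin.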

Mus musculus [11] = assay: Antidiabetic activity in HFD fed C57BL/6N mouse assessed as decrease in blood glucose AUC at 0.1 mg/kg administered as single oral dose pretreated for 60 mins followed by glucose challenge measured after 120 mins by OGTT; assay type: functional; design: scale not given: the % may be the effect or the level left
Outline: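 Oral dose titration (0.03-3 mg/kg) in HFD-fed mice, n=8. Dosing was followed by an oral glucose tolerance test. Net blood glucose AUC was expressed as % reduction versus vehicle, with P values versus vehicle.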

[12] = Drug uptake in C57BL/6N mouse whole blood at 0.1 mg/kg, po measured at 3 hrs; assay type: ADME, organism-based; settings: read-out: Drug uptake
Outline: (§3)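 Whole-blood compound exposure was measured 3 h after oral dosing (0.03-3 mg/kg) in HFD mice run through the OGTT dose titration. Unbound levels were derived using the plasma free fraction.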

[13] = Drug uptake in C57BL/6N mouse whole blood at 0.03 mg/kg, po measured at 3 hrs; assay type: ADME, organism-based; settings: read-out: Drug uptake; outline: as §3
[14] = Unbound plasma concentration in C57BL/6N mouse plasma at 1 mg/kg, po measured at 3 hrs; assay type: ADME, organism-based; settings: in vivo
[15] = Unbound plasma concentration in C57BL/6N mouse plasma at 0.1 mg/kg, po measured at 3 hrs; assay type: ADME, organism-based; settings: in vivo
[16] = Unbound plasma concentration in C57BL/6N mouse plasma at 0.03 mg/kg, po measured at 3 hrs; assay type: ADME, organism-based; settings: in vivo
Mus musculus [17] = assay: Antidiabetic activity in HFD fed C57BL/6N mouse assessed as increase in circulating total GLP-1 levels at 10 mg/kg, po pretreated for 60 mins measured 5 mins post glucose challenge by OGTT; assay type: functional, organism-based
Outline: (§4)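 The SSTR5 antagonist was given orally at 10 mg/kg, alone or combined with des-fluoro sitagliptin at 10 mg/kg, ahead of an oral glucose challenge. Blood was sampled 5 min after glucose for circulating total GLP-1, active GLP-1[7-36] amide and plasma insulin.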

Mus musculus [18] = assay: Antidiabetic activity in HFD fed C57BL/6N mouse assessed as increase in plasma insulin levels at 10 mg/kg, po pretreated for 60 mins measured 5 mins post glucose challenge by OGTT; assay type: functional, organism-based; outline: as §4
Mus musculus [19] = assay: Antidiabetic activity in HFD fed C57BL/6N mouse assessed as increase in circulating active GLP-1 levels at 10 mg/kg, po cotreated with DPP4 inhibitor des-fluoro sitagliptin pretreated with compound for 60 mins followed by glucose challenge measured after 120 mins by OGTT; assay type: functional, organism-based
Mus musculus [20] = assay: Antidiabetic activity in HFD fed C57BL/6N mouse assessed as increase in plasma insulin levels at 10 mg/kg, po cotreated with DPP4 inhibitor des-fluoro sitagliptin pretreated with compound for 60 mins followed by glucose challenge measured after 120 mins by OGTT; assay type: functional, organism-based

Voltage-gated inwardly rectifying potassium channel KCNH2, sequence (Q12809 whole entry): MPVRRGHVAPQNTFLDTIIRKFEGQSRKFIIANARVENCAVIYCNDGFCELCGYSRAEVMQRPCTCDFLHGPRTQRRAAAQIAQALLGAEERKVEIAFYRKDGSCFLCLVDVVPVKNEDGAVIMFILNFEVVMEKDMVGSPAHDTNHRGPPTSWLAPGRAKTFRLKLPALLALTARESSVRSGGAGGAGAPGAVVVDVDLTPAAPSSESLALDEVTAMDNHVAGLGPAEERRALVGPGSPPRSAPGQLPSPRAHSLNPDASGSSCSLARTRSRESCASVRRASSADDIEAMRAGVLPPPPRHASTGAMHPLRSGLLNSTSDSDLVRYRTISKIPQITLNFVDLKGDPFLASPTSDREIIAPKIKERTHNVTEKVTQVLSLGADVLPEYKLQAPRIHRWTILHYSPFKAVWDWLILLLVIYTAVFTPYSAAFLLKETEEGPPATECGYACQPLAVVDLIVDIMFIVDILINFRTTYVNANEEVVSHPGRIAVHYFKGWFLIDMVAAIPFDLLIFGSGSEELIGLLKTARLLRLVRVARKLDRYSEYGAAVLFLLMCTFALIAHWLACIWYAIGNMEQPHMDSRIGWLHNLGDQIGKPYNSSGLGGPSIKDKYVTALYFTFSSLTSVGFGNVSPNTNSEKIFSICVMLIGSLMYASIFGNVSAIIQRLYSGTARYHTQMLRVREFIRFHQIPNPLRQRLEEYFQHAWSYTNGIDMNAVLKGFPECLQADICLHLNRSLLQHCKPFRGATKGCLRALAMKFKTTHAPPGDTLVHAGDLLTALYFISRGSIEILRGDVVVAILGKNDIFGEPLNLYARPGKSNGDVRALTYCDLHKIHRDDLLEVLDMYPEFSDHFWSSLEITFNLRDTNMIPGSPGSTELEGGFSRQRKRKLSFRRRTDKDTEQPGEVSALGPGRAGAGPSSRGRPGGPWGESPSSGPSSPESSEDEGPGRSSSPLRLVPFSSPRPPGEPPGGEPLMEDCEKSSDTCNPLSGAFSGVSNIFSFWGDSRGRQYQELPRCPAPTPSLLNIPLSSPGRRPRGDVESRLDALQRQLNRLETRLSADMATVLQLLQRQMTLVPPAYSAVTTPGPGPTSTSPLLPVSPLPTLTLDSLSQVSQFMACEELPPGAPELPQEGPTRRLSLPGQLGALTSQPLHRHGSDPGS

## CCOc1cc(CN2CCC3(CC2)CC(=O)N(c2ccc(C(=O)O)cc2)C3)cc(OCC)c1-c1ccc(F)cc1.O=C(O)C(F)(F)F
[1]
  IC50: 45 µM
[2]
  IC50: > 10 µM
[3]
  IC50: > 10 µM
[4]
  IC50: > 15 µM
[5]
  IC50: 3 µM
[6]
  clearance: 15.2 mL/min/kg
[7]
  half-life: 16.5 h
[8]
  bioavailability: 41%
Cytochrome P450 3A4
  IC50: > 50 µM
[9]
  Activity: Not Active
[10]
  solubility: 300 µg/mL
Pancreatic islet
  Activity: inactive
Mus musculus [11]
  Activity: 58%
[12]
  concentration at 3 h: 11 nM
[13]
  concentration at 3 h: 4 nM
[14]
  Cp(f): 6 nM
[15]
  Cp(f): 0.5 nM
[16]
  Cp(f): 0.2 nM
Mus musculus [17]
  Activity: Active
Mus musculus [18]
  Activity: Active
Mus musculus [19]
  Activity: Active
Mus musculus [20]
  Activity: Active
